Assay results: ChEMBL document CHEMBL1158179, “Facile synthesis of dithiatetraaza-macrocycles of potential anti-inflammatory activity” (Eur J Med Chem, 2008)

Assays:
Rattus norvegicus [1] = experiment: Antiinflammatory activity against carrageenan-induced paw edema in Wister albino rat at 50 mg/kg, ip administered 1 hr before inflammation induction assessed after 4 hrs; format: functional; conditions: route intraperitoneal
Summary of the method: (§1)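 Wistar albino rats of either sex (pregnant females excluded), 160–190 g, 6 per group, kept at 22 °C on a 12 h light/dark cycle. Agent in DMSO given i.p. 1 h before 0.1 ml of 1% carrageenan in saline was injected subcutaneously into the right hind paw. Controls got DMSO. Oedema was paw volume by plethysmometer minus initial volume. Values are % inhibition = (Vc−Vt)/Vc×100; means ± SE, one-way ANOVA with LSD, p<0.05.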

Rattus norvegicus [2] = experiment: Antiinflammatory activity against carrageenan-induced paw edema in Wister albino rat at 50 mg/kg, ip administered 1 hr before inflammation induction assessed after 4 hrs relative to indomethacin; format: functional; conditions: route intraperitoneal
Summary of the method: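 Same rat carrageenan paw oedema protocol: i.p. dosing in DMSO 1 h before carrageenan, with paw volume read by plethysmometer at 4 h. Potency is the % oedema inhibition of the test group divided by that of the indomethacin (10 mg/kg i.p.) group.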

Rattus norvegicus [3] = experiment: Antiinflammatory activity against carrageenan-induced paw edema in Wister albino rat at 50 mg/kg, ip administered 1 hr before inflammation induction assessed after 1 hr; format: functional; conditions: route intraperitoneal; summary of the method: as §1
Rattus norvegicus [4] = experiment: Antiinflammatory activity against carrageenan-induced paw edema in Wister albino rat at 50 mg/kg, ip administered 1 hr before inflammation induction assessed after 2 hrs; format: functional; conditions: route intraperitoneal; summary of the method: as §1
Rattus norvegicus [5] = experiment: Antiinflammatory activity against carrageenan-induced paw edema in Wister albino rat at 50 mg/kg, ip administered 1 hr before inflammation induction assessed after 3 hrs; format: functional; conditions: route intraperitoneal; summary of the method: as §1
Mus musculus [6] = experiment: Toxicity in albino mouse at 500 mg/kg, ip assessed as mortality after 24 hrs by LD50 standard method; format: organism-based; parameters: dose 500 mg/kg, route intraperitoneal; conditions: in vivo
Summary of the method: (§2)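 Albino mice, 20-25 g, 9 groups of 6; test agents dissolved in DMSO and given intraperitoneally at 500, 750 and 1000 mg/kg body weight; controls received DMSO only. Toxic symptoms, mortality and postmortem findings recorded 24 h after administration; LD50 computed by formula from largest dose killing all animals, mean dead between successive groups, dose factor and group size.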

Mus musculus [7] = experiment: Toxicity in albino mouse at 750 mg/kg, ip assessed as mortality after 24 hrs by LD50 standard method; format: organism-based; parameters: dose 750 mg/kg, route intraperitoneal; conditions: in vivo; summary of the method: as §2
Mus musculus [8] = experiment: Toxicity in albino mouse at 1000 mg/kg, ip assessed as mortality after 24 hrs by LD50 standard method; format: organism-based; parameters: dose 1000 mg/kg, route intraperitoneal; conditions: in vivo; summary of the method: as §2
Rattus norvegicus [9] = experiment: Antiinflammatory activity against carrageenan-induced paw edema in Wister albino rat at 10 mg/kg, ip administered 1 hr before inflammation induction assessed after 4 hrs; format: functional; conditions: route intraperitoneal; summary of the method: as §1
Rattus norvegicus [10] = experiment: Antiinflammatory activity against carrageenan-induced paw edema in Wister albino rat at 10 mg/kg, ip administered 1 hr before inflammation induction assessed after 1 hr; format: functional; conditions: route intraperitoneal; summary of the method: as §1
Rattus norvegicus [11] = experiment: Antiinflammatory activity against carrageenan-induced paw edema in Wister albino rat at 10 mg/kg, ip administered 1 hr before inflammation induction assessed after 2 hrs; format: functional; conditions: route intraperitoneal; summary of the method: as §1
Rattus norvegicus [12] = experiment: Antiinflammatory activity against carrageenan-induced paw edema in Wister albino rat at 10 mg/kg, ip administered 1 hr before inflammation induction assessed after 3 hrs; format: functional; conditions: route intraperitoneal; summary of the method: as §1

Compound | inhibition in vivo at 50 mg/kg (Rattus norvegicus [1]) [%] | Ratio (Rattus norvegicus [2]) | also measured
S=C(Nc1ccccc1)Nc1ccccc1SCCCSc1ccccc1NC(=S)Nc1ccccc1 | 38 | 0.66 | –
O=C1Nc2ccc(cc2)NC(=O)Nc2ccccc2SCCCSc2ccccc2N1 | 48.9 | 0.85 | inhibition in vivo at 50 mg/kg (Rattus norvegicus [3]): 45.4%; inhibition in vivo at 50 mg/kg (Rattus norvegicus [4]): 44%; inhibition in vivo at 50 mg/kg (Rattus norvegicus [5]): 46.6%; Activity (Mus musculus [6]): Non-toxic; Activity (Mus musculus [7]): Non-toxic; Activity (Mus musculus [8]): Non-toxic
O=C(Nc1ccc(Cl)c(Cl)c1)Nc1ccccc1SCCCSc1ccccc1NC(=O)Nc1ccc(Cl)c(Cl)c1 | 28.3 | 0.49 | –
COc1ccc(NC(=O)Nc2ccccc2SCCSc2ccccc2NC(=O)Nc2ccc(OC)cc2)cc1 | 51.9 | 0.9 | inhibition in vivo at 50 mg/kg (Rattus norvegicus [3]): 35.2%; inhibition in vivo at 50 mg/kg (Rattus norvegicus [4]): 38.4%; inhibition in vivo at 50 mg/kg (Rattus norvegicus [5]): 39.2%; Activity (Mus musculus [6]): Non-toxic; Activity (Mus musculus [7]): Non-toxic; Activity (Mus musculus [8]): Non-toxic
COc1ccc(NC(=O)Nc2ccccc2SCCCSc2ccccc2NC(=O)Nc2ccc(OC)cc2)cc1 | 35 | 0.61 | –
CCNC(=O)Nc1ccccc1SCCSc1ccccc1NC(=O)NCC | 33.1 | 0.57 | –
S=C(Nc1ccccc1)Nc1ccccc1SCCSc1ccccc1NC(=S)Nc1ccccc1 | 43.3 | 0.75 | –
O=C(Nc1ccccc1)Nc1ccccc1SCCSc1ccccc1NC(=O)Nc1ccccc1 | 32.8 | 0.57 | –
O=C(Nc1ccccc1)Nc1ccccc1SCCCSc1ccccc1NC(=O)Nc1ccccc1 | 29.6 | 0.51 | –
O=C1Nc2ccc(cc2)NC(=O)Nc2ccccc2SCCSc2ccccc2N1 | 34.9 | 0.61 | –
O=C(Nc1ccc(Cl)c(Cl)c1)Nc1ccccc1SCCSc1ccccc1NC(=O)Nc1ccc(Cl)c(Cl)c1 | 7.1 | 0.12 | –
CCNC(=O)Nc1ccccc1SCCCSc1ccccc1NC(=O)NCC | 42.1 | 0.73 | –
COc1ccc2c(c1)c(CC(=O)O)c(C)n2C(=O)c1ccc(Cl)cc1 [INDOMETHACIN] | – | – | inhibition in vivo at 10 mg/kg (Rattus norvegicus [9]): 57.6%; inhibition in vivo at 10 mg/kg (Rattus norvegicus [10]): 50.5%; inhibition in vivo at 10 mg/kg (Rattus norvegicus [11]): 48.2%; inhibition in vivo at 10 mg/kg (Rattus norvegicus [12]): 50.1%
